Laboratory results: ChEMBL document CHEMBL1949507, “Synthesis and biological evaluation of [6]-gingerol analogues as transient receptor potential channel TRPV1 and TRPA1 modulators” (Bioorg Med Chem Lett, 2012)

Key:
Assay type in all cases: functional, cell-based
[1] = target: T1, Transient receptor potential cation channel subfamily V member 1 (Homo sapiens, UniProt Q8NER1); assay: Agonist activity at human TRPV1 ion channel expressed in HEK293 cells assessed as calcium influx by fluo-4-Am-based fluorimetry relative to ionomycin
[2] = target: T1, Transient receptor potential cation channel subfamily V member 1; assay: Antagonist activity at human TRPV1 ion channel expressed in HEK293 cells assessed as inhibition of capsaicin-induced calcium influx incubated for 5 mins prior to capsicin-induction by fluo-4-AM-based fluorimetry
Summary of the method: (§1)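 Stably transfected HEK293 (human TRPV1 or rat TRPA1) were loaded with Fluo-4-AM, washed in Tyrode's buffer and read by spectrofluorimetry (ex 488/em 516 nm). […] Inhibition of the agonist-evoked [Ca2+]i rise was recorded, giving IC50.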

[3] = target: Transient receptor potential cation channel subfamily A member 1 (Rattus norvegicus) (UniProt Q6RI86); assay: Agonist activity at rat TRPA1 ion channel expressed in HEK293 cells assessed as calcium influx by fluo-4-Am-based fluorimetry relative to allyl isothiocyanate
[4] = target: T2, Transient receptor potential cation channel subfamily A member 1 (Rattus norvegicus, UniProt Q6RI86); assay: Antagonist activity at rat TRPA1 ion channel expressed in HEK293 cells assessed as inhibition of AITC-induced calcium influx incubated for 5 mins prior to AITC-induction by fluo-4-AM-based fluorimetry; summary of the method: as §1
[5] = target: T1, Transient receptor potential cation channel subfamily V member 1; assay: Agonist activity at human TRPV1 ion channel expressed in HEK293 cells assessed as calcium influx by fluo-4-Am-based fluorimetry
[6] = target: T2, Transient receptor potential cation channel subfamily A member 1; assay: Agonist activity at rat TRPA1 ion channel expressed in HEK293 cells assessed as calcium influx by fluo-4-Am-based fluorimetry
[7] = target: Transient receptor potential cation channel subfamily A member 1 (Rattus norvegicus) (UniProt Q6RI86); assay: Agonist activity at rat TRPA1 ion channel expressed in HEK293 cells assessed as calcium influx by fluo-4-Am-based fluorimetry relative to ionomycin
Summary of the method: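 HEK293 cells stably transfected with rat TRPA1 cDNA, loaded with Fluo-4-AM in EMEM, washed twice in Tyrode's buffer and read in a spectrofluorimeter cuvette (ex 488 nm, em 516 nm). [Ca2+]i was measured before and after adding various concentrations of test compound. Responses in non-transfected wild-type HEK293 cells served as baseline and were subtracted from transfected-cell values.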

T2 sequence (Q6RI86 whole entry): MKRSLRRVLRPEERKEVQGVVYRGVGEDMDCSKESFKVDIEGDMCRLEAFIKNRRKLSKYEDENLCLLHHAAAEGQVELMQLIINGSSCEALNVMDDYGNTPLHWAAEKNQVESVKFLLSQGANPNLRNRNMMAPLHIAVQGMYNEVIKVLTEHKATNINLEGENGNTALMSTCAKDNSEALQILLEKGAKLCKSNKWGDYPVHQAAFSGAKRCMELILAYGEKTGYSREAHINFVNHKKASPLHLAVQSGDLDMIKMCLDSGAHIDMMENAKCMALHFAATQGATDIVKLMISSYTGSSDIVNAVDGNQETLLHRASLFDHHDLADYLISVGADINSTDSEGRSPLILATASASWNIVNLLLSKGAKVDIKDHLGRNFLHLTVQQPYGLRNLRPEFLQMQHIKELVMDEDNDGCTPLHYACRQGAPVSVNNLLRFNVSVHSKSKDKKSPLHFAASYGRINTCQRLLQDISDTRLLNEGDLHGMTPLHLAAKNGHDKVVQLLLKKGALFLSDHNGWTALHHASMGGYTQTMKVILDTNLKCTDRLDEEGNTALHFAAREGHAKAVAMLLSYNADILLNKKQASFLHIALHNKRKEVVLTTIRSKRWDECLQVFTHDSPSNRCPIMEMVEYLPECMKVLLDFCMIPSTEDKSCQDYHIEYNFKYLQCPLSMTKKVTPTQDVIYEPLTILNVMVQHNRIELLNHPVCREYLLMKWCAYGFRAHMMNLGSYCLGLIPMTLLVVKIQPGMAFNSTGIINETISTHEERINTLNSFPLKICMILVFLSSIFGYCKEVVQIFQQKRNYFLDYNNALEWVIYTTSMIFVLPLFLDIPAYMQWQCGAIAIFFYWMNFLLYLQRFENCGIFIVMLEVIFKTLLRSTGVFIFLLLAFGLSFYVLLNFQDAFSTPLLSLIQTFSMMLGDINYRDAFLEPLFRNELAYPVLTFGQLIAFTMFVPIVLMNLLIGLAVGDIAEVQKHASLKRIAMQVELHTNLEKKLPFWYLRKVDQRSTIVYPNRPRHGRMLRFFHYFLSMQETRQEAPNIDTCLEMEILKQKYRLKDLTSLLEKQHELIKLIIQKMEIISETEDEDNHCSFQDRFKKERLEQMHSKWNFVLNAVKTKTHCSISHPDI
Transient receptor potential cation channel subfamily A member 1 (Rattus norvegicus), sequence (Q6RI86 whole entry): as above
T1 sequence (Q8NER1 whole entry): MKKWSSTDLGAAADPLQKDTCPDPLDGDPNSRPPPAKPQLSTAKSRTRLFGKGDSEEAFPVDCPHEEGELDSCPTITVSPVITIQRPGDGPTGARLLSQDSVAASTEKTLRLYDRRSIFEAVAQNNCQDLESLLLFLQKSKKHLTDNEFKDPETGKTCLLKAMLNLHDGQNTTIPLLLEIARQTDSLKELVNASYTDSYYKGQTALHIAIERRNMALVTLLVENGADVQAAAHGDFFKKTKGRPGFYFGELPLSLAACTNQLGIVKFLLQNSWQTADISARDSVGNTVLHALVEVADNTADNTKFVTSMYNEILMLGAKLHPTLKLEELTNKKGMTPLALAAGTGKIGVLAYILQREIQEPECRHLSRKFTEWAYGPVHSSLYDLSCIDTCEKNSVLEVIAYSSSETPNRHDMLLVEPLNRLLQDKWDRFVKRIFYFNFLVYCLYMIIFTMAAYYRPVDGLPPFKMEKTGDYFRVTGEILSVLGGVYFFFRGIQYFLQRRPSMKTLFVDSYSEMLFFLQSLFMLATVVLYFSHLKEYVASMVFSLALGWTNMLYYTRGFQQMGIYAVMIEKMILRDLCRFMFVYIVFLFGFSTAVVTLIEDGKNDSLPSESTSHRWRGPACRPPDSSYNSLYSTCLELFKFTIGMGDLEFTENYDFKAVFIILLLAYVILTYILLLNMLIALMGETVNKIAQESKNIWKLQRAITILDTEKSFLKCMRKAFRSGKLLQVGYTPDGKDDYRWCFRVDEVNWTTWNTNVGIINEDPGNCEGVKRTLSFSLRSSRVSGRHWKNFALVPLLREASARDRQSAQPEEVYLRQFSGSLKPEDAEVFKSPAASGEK

| Structure (SMILES) | Efficacy [1] | IC50 [2] | Efficacy [3] | IC50 [4] | EC50 [5] | EC50 [6] | Efficacy [7] |
| --- | --- | --- | --- | --- | --- | --- | --- |
| CCCCCC(O)CC(=O)CCc1ccc2c(c1)OCO2 (stereo not given) | < 10% | > 100 µM | < 10% | > 100 µM | – | – | – |
| O=C(CCc1ccc(O)cc1)CC(O)Cc1ccccc1 (stereo not given) | 10.8% | 33.5 µM | 131% | 35.1 µM | 1 µM | 10.7 µM | – |
| Cc1cc(O)c(C(C)C)cc1CCC(=O)CC(O)Cc1ccccc1 (stereo not given) | < 10% | 35.3 µM | 51.3% | 39.7 µM | – | 3.5 µM | – |
| CC(C)c1cc(CCC(=O)CC(O)Cc2ccccc2)cc(C(C)C)c1O (stereo not given) | < 10% | > 50 µM | < 10% | – | – | – | – |
| O=C(CCc1ccc2c(c1)OCO2)CC(O)Cc1ccccc1 (stereo not given) | < 10% | > 50 µM | 16.5% | 14.4 µM | – | – | – |
| CCCCCC(O)CC(=O)CCc1ccc(O)c(OC)c1 (racemic) | 51.4% | 5 µM | 11.4% | > 100 µM | 3.3 µM | 10.4 µM | – |
| Cc1cc(O)c(C(C)C)cc1CCC(=O)CC(O)CCCCCCc1ccccc1 (stereo not given) | 33.5% | 1.3 µM | 163% | 14.3 µM | 0.5 µM | 22.1 µM | – |
| COc1cc(CNC(=O)CCCC/C=C/C(C)C)ccc1O | – | – | 100% | – | – | – | – |
| O=C(CCc1ccc2c(c1)OCO2)CC(O)CCCCCCc1ccccc1 (stereo not given) | – | > 10 µM | – | – | – | – | – |
| CC(C)c1cc(CCC(=O)CC(O)CCCCCCc2ccccc2)cc(C(C)C)c1O (stereo not given) | < 10% | > 10 µM | < 10% | 11.1 µM | – | – | – |
| COc1cc(CCC(=O)CC(O)CCCCCCc2ccccc2)ccc1O (stereo not given) | 60% | 0.11 µM | < 10% | 38.2 µM | 0.11 µM | – | – |
| O=C(/C=C/CCCCCCc1ccccc1)CCc1ccc(O)cc1 | 19.7% | 1.2 µM | 89.2% | 2.3 µM | 0.1 µM | 2.2 µM | – |
| COc1cc(CCC(=O)CC(O)Cc2ccccc2)ccc1O (stereo not given) | 56.9% | 13.2 µM | < 10% | 97.8 µM | 14.3 µM | – | – |
| O=C(CCc1ccccc1)CC(O)CCCCCCc1ccccc1 (stereo not given) | < 10% | > 10 µM | < 10% | – | – | – | – |
| O=C(CCc1ccc(O)cc1)CC(O)CCCCCCc1ccccc1 (stereo not given) | 43% | 9.4 µM | < 10% | 15.8 µM | 14.6 µM | – | – |
| O=C(CCc1ccccc1)CC(O)Cc1ccccc1 (stereo not given) | < 10% | > 50 µM | 17.5% | 4.5 µM | – | – | – |
| CCCCCC(O)CC(=O)CCc1ccccc1 (stereo not given) | < 10% | > 50 µM | < 10% | 56.1 µM | – | – | – |
| CCCCCC(O)CC(=O)CCc1ccc(O)cc1 (stereo not given) | 23.6% | 10.5 µM | 114% | 22.6 µM | 1.2 µM | 8.4 µM | – |
| CCCCCC(O)CC(=O)CCc1cc(C(C)C)c(O)cc1C (stereo not given) | < 10% | 4.8 µM | 78.2% | 3.9 µM | – | 1.1 µM | – |
| CCCCCC(O)CC(=O)CCc1cc(C(C)C)c(O)c(C(C)C)c1 (stereo not given) | < 10% | > 50 µM | 63.6% | 2.8 µM | – | 2.1 µM | – |
| C=CCN=C=S | – | – | – | – | – | – | 41.8% |
| CCCCC/C=C/C(=O)CCc1ccc(O)c(OC)c1 [SHOGAOL] | 79.2% | 0.29 µM | 91.1% | 16.7 µM | 0.32 µM | 16 µM | – |
